This is an account of results in ChEMBL document CHEMBL5579791, “Azetidine ring, salicylic acid, and salicylic acid bioisosteres as determinants of the binding characteristics of novel potent compounds to Stat3” (Bioorg Med Chem Lett, 2024).

Activity calls are given as the source filed them. The calls are words filed in the database; no cut-off is given here. Where a SMILES comes first, the peptide text is derived from it. [ ]: non-standard residue; d: D form. pY = N[C@@H](Cc1ccc(OP(=O)(O)O)cc1)C(=O)O

Experiment [1] concerns the target T1, Signal transducer and activator of transcription 3 (Homo sapiens, UniProt P40763). The experiment is described as follows: Displacement of 5-carboxyfluorescein GpYLPQTV-NH2 probe from C-terminal 6His-tagged recombinant human STAT3 (127 to 711 residues) SH2 domain extracted from Escherichia coli BL21 (DE3) assessed as inhibition of dimerization preincubated for 10 mins followed by probe addition and measured after 30 mins by fluorescence polarization assay. (In general: In fluorescence polarisation assays a small probe gives low polarisation when free and higher when bound to something large.)

For experiment [2], the target named is T1, Signal transducer and activator of transcription 3. Put plainly: Displacement of 5-carboxyfluorescein GpYLPQTV-NH2 probe from C-terminal 6His-tagged recombinant human STAT3 (127 to 711 residues) SH2 domain extracted from Escherichia coli BL21 (DE3) assessed as inhibition of dimerization preincubated for 30 mins followed by probe addition and measured after 30 mins by fluorescence polarization assay.

Experiment [3] has the same target. The experiment is described as follows: Displacement of 5-carboxyfluorescein GpYLPQTV-NH2 probe from C-terminal 6His-tagged recombinant human STAT3 (127 to 711 residues) SH2 domain extracted from Escherichia coli BL21 (DE3) assessed as inhibition of dimerization preincubated for 60 mins followed by probe addition and measured after 30 mins by fluorescence polarization assay.

Experiment [4] shares this target. Put plainly: Inhibition of C-terminal 6His-tagged recombinant human STAT3 (127 to 711 residues) DNA-binding activity transfected in v-Src transformed mouse NIH3T3 cell nuclear extract preincubated for 10 mins followed by addition of radiolabeled hSIE and measured after 30 mins by EMSA analysis. It counts as subcellular, Nucleus.
Experiment [5] has the same target. The experiment is described as follows: Inhibition of C-terminal 6His-tagged recombinant human STAT3 (127 to 711 residues) DNA-binding activity transfected in v-Src transformed mouse NIH3T3 cell nuclear extract preincubated for 60 mins followed by addition of radiolabeled hSIE and measured after 30 mins by EMSA analysis. It counts as subcellular, Nucleus. Background: Mobility shift assays separate free from complexed probe on a gel.

Experiment [6] has the same target. Put plainly: Inhibition of recombinant wild type tyrosine phosphorylated C-terminal 6His tagged human STAT3 (127 to 711 residues) DNA-binding activity transfected in v-Src transformed mouse NIH3T3 cell nuclear extract preincubated for 30 mins followed by addition of radiolabeled hSIE and measured after 30 mins by EMSA analysis. It counts as subcellular, Nucleus.

For experiment [7], the target named is Signal transducer and activator of transcription 3 (Homo sapiens, UniProt P40763, C328A). The experiment is described as follows: Inhibition of recombinant wild type tyrosine phosphorylated C-terminal 6His tagged human STAT3 C328A mutant (127 to 711 residues) DNA-binding activity transfected in v-Src transformed mouse NIH3T3 cell nuclear extract preincubated for 30 mins followed by addition of radiolabeled hSIE and measured after 30 mins by EMSA analysis. In kind it is subcellular, Nucleus.

Experiment [8] deals with Signal transducer and activator of transcription 3 (Homo sapiens, UniProt P40763, C542S). Put plainly: Inhibition of recombinant wild type tyrosine phosphorylated C-terminal 6His tagged human STAT3 C542S mutant (127 to 711 residues) DNA-binding activity transfected in v-Src transformed mouse NIH3T3 cell nuclear extract preincubated for 30 mins followed by addition of radiolabeled hSIE and measured after 30 mins by EMSA analysis. In kind it is subcellular, Nucleus.

Experiment [9] relates to PANC-1. Put plainly: Inhibition of STAT3/EGFR protein-protein interaction in human PANC-1 cells at 3 uM incubated for 8 hrs by immunoblotting analysis. It counts as cell-based. Summed up:
(§1)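 Panc-1 pancreatic cancer cells treated 8 h; whole-cell lysates prepared, EGFR, gp130, Src or JAK2 immunoprecipitated and immunoblotted for Stat3; control cells given 0.1% DMSO; 2 independent determinations.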

The subject of experiment [10] is PANC-1. Put plainly: Inhibition of STAT3/gp130 protein-protein interaction in human PANC-1 cells at 3 uM incubated for 8 hrs by immunoblotting analysis. In kind it is cell-based. Summed up: as §1
In general terms: A western blot detects proteins with antibodies after separation by electrophoresis.

For experiment [11], the target named is JAK2-STAT3 (Homo sapiens) (UniProt O60674+P40763). Put plainly: Inhibition of STAT3/JAK2 protein-protein interaction in human PANC-1 cells at 3 uM incubated for 8 hrs by immunoblotting analysis. In kind it is cell-based.
Experiment [12] has as its system PANC-1. The experiment is described as follows: Inhibition of STAT3/Src protein-protein interaction in human PANC-1 cells at 3 uM incubated for 8 hrs by immunoblotting analysis. It counts as cell-based. The method, boiled down: as §1

T1 sequence (P40763 whole entry, the tested form may be a part): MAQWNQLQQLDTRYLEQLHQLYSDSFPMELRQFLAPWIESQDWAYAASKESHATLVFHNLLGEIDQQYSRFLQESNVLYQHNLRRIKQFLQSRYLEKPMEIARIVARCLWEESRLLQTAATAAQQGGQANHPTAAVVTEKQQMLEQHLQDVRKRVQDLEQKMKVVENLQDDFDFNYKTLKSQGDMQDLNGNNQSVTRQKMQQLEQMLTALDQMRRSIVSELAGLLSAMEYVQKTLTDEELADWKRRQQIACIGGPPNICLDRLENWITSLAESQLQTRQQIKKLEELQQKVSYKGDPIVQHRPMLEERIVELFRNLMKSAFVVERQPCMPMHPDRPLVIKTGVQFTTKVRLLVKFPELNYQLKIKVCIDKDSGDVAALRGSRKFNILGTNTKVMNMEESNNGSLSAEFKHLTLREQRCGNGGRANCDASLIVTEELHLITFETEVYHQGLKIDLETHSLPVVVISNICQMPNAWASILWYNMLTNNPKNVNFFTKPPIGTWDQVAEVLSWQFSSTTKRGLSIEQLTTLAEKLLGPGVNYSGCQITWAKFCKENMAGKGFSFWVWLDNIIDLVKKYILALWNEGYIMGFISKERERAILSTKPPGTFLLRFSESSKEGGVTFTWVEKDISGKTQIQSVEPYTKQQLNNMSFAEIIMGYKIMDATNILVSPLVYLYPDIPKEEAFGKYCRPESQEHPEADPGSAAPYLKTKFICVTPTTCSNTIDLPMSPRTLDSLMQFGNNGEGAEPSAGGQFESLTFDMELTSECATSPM
Chain of Signal transducer and activator of transcription 3 (Homo sapiens, UniProt P40763, C542S) (P40763 2-770 C542S limits assumed): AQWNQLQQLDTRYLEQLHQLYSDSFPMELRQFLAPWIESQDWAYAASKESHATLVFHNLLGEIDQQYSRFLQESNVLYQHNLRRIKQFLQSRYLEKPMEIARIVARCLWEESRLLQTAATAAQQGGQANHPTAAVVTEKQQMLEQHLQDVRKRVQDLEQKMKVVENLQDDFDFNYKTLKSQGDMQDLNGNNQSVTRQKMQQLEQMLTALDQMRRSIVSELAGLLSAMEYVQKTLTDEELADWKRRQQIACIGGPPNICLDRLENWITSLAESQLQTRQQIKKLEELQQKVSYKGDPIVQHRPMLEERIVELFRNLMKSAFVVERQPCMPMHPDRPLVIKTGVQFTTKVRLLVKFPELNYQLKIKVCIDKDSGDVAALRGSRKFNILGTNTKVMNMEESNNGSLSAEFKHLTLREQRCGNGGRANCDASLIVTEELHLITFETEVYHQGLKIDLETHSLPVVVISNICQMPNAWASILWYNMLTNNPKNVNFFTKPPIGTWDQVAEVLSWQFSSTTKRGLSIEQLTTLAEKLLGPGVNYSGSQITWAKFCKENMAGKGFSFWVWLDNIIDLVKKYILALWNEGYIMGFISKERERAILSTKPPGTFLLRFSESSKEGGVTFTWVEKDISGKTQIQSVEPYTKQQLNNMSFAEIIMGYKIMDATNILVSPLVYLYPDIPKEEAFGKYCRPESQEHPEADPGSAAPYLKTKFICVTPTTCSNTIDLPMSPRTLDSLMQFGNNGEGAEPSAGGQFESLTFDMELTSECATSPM
Chain of Signal transducer and activator of transcription 3 (Homo sapiens, UniProt P40763, C328A) (P40763 2-770 C328A limits assumed): as the sequence (P40763 2-770 C542S limits assumed) above, with C327A, S541C counted along it

For `O=C(O)c1ccc(N(Cc2cnc(C3CCCCC3)cn2)C(=O)[C@H]2CCN2S(=O)(=O)c2c(F)c(F)c(Cl)c(F)c2F)cc1O`, the IC50 (usually the concentration that gives 50% inhibition) in [1] was found to be 190 µM; in experiment [2] it was 186 µM; in experiment [3], 181 µM.

For `CC(C)C[C@H](NC(=O)[C@H](Cc1ccc(OP(=O)(O)O)cc1)NC(=O)CN)C(=O)N1CCC[C@H]1C(=O)N[C@@H](CCC(N)=O)C(=O)N[C@H](C(=O)N[C@H](C(=O)O)C(C)C)[C@@H](C)O` (H-G[pY]LPQTV-OH), the IC50 in experiment [1] was 0.29 µM; in experiment [2], 0.22 µM; in experiment [3], 0.19 µM.

Turning to `CN(CC(=O)N(Cc1ccc(C2CCCCC2)cc1)c1ccc(C(=O)O)c(O)c1)S(=O)(=O)c1c(F)c(F)c(Cl)c(F)c1F`, the half-maximal inhibitory concentration (IC50) in experiment [1] was 48.4 µM; in [2], 41.4 µM; in experiment [3], 35.5 µM.

With `Cc1ccc(S(=O)(=O)N2CC[C@@H]2C(=O)N(Cc2ccc(C3CCCCC3)cn2)c2ccc(C(=O)O)c(O)c2)cc1`, the figures for the half-maximal inhibitory concentration (IC50) in [1], in [2] and in [3] were 86.4 µM, 83.6 µM and 82.5 µM, respectively.

Consider `O=C([C@H]1CCN1S(=O)(=O)c1c(F)c(F)c(F)c(F)c1F)N(Cc1ccc(C2CCCCC2)cn1)c1ccc2c(=O)[nH]ncc2c1`, for which the IC50 in [4] was 1.5 µM; in experiment [5], 0.38 µM; in experiment [6] it was 4.8 µM; in [7], 8.8 µM; in [8] it was 5.5 µM; in experiment [1] it was above 600 µM. The IC50 in [2] and in experiment [3] was above 600 µM throughout. Also, the inhibition entry (with PANC-1 [9]; in the experiment on PANC-1 [10]; in experiment [11]) was “Active” each time. Further, the inhibition result in the experiment on PANC-1 [12] was “inactive”.
